Laboratory results reported in ChEMBL document CHEMBL1828528, “Acyclic nucleoside thiophosphonates as potent inhibitors of HIV and HBV replication” (Eur J Med Chem, 2011).

Assays:
[1] = system: Human immunodeficiency virus 1; test: Antiviral activity against 100 TCID50 wild-type Human immunodeficiency virus 1 3B infected in CEM cells assessed as inhibition of syncytia formation after 4 days by microscopic analysis; format: functional, organism-based; details: CCRF-CEM, 96 h
Summary of the method: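 Human CEM cells (~3 × 10^5 cells/cm3) infected with 100 CCID50/mL HIV-1 IIIB and seeded into wells holding compound dilutions. After 4 days at 37 °C, giant-cell (syncytium) formation was scored microscopically. EC50 is the concentration inhibiting syncytia formation by 50%.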

[2] = system: Human immunodeficiency virus 2; test: Antiviral activity against 100 TCID50 wild-type Human immunodeficiency virus type 2 ROD infected in C8166 cells assessed as inhibition of syncytia formation after 4 days by microscopic analysis; format: functional, organism-based; details: Human immunodeficiency virus 2, ISOLATE ROD, C8166, 96 h
[3] = system: CCRF-CEM; test: (§1) Cytotoxicity against human CEM cells; format: cell-based; details: ccrf-cem
Summary of the method: (§2)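 Mock-infected CEM cells cultured alongside the anti-HIV assay with compound dilutions for 4 days at 37 °C. CC50 is the concentration inhibiting CEM cell proliferation by 50%.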

[4] = system: Human immunodeficiency virus 1; test: Antiviral activity against 125 TCID50 wild type HIV1 LAI infected in human H9 cells assessed as reduction in viral replication measured on day 7 post infection by reverse transcriptase activity; format: functional, organism-based; details: Human immunodeficiency virus 1, LAI, H9, 168 h
Summary of the method: (§3)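 PHA-P-activated PBMC (1.5 × 10^5; donor cells stimulated 3 days with 1 μg/mL PHA-P plus 5 IU/mL IL-2) or H9 cells (5 × 10^5) in RPMI-1640/10% FCS. Cells pre-treated 30 min with graded compound concentrations, then infected with HIV-1 LAI (100 or 125 TCID50). Supernatant RT activity read on day 7. EC50 from quadratic fit of % inhibition; triplicates, PBMC repeated with a second donor.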

[5] = system: Human immunodeficiency virus 1; test: Antiviral activity against 6250 TCID50 wild type HIV1 LAI infected in human H9 cells assessed as reduction in viral replication measured on day 7 post infection by reverse transcriptase activity; format: functional, organism-based; details: Human immunodeficiency virus 1, LAI, H9, 168 h
Summary of the method: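 H9 cells in RPMI-1640/10% FCS given graded compound concentrations, then infected with a high inoculum of 6250 TCID50 HIV-1 LAI. Supernatant reverse transcriptase activity measured on day 7 post infection. EC50 taken as the concentration giving 50% reduction of viral replication.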

[6] = system: Human immunodeficiency virus 1; test: Antiviral activity against 100 TCID50 wild type HIV1 LAI infected in human PBMC assessed as reduction in viral replication measured on day 7 post infection by reverse transcriptase activity; format: functional, organism-based; details: Human immunodeficiency virus 1, LAI, 168 h; summary of the method: as §3
[7] = Cytotoxicity against […]-activated human PBMC on day 7 by MTT assay; format: cell-based
Summary of the method: (§4)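 Uninfected PHA-P-activated PBMC and H9 cells exposed to graded compound concentrations. Viability by MTT on day 7. CC50 from quadratic fit of % viability against concentration; triplicates.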

[8] = system: Human immunodeficiency virus 1; test: Antiviral activity against HIV1 clade A isolate 4113 infected in human H9 cells assessed as inhibition of viral replication; format: functional, organism-based; details: Human immunodeficiency virus 1, clade A isolate 4113, H9
Summary of the method: (§5)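 H9 cells infected with HIV-1 clinical isolates of clades A, B, C, D, A/E, F and G, in the presence of graded compound concentrations. EC50 is the concentration reducing viral replication by 50%.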

[9] = system: Human immunodeficiency virus 1; test: Antiviral activity against HIV1 clade B isolate 2101 infected in human H9 cells assessed as inhibition of viral replication; format: functional, organism-based; details: Human immunodeficiency virus 1, clade B isolate 2101, H9; summary of the method: as §5
[10] = system: Human immunodeficiency virus 1; test: Antiviral activity against HIV1 clade B isolate 2056 infected in human H9 cells assessed as inhibition of viral replication; format: functional, organism-based; details: Human immunodeficiency virus 1, clade B isolate 2056, H9; summary of the method: as §5
[11] = system: Human immunodeficiency virus 1; test: Antiviral activity against HIV1 clade B isolate 1722 infected in human H9 cells assessed as inhibition of viral replication; format: functional, organism-based; details: Human immunodeficiency virus 1, clade B isolate 1722, H9; summary of the method: as §5
[12] = system: Human immunodeficiency virus 1; test: Antiviral activity against HIV1 clade C isolate 2914 infected in human H9 cells assessed as inhibition of viral replication; format: functional, organism-based; details: Human immunodeficiency virus 1, clade C isolate 2914, H9; summary of the method: as §5
[13] = system: Human immunodeficiency virus 1; test: Antiviral activity against HIV1 clade C isolate 4110 infected in human H9 cells assessed as inhibition of viral replication; format: functional, organism-based; details: Human immunodeficiency virus 1, clade C isolate 4110, H9; summary of the method: as §5
[14] = system: Human immunodeficiency virus 1; test: Antiviral activity against HIV1 clade D isolate 1649 infected in human H9 cells assessed as inhibition of viral replication; format: functional, organism-based; details: Human immunodeficiency virus 1, clade D isolate 1649, H9; summary of the method: as §5
[15] = system: Human immunodeficiency virus 1; test: Antiviral activity against HIV1 clade A/E isolate 2165 infected in human H9 cells assessed as inhibition of viral replication; format: functional, organism-based; details: Human immunodeficiency virus 1, clade A/E isolate 2165, H9; summary of the method: as §5
[16] = system: Human immunodeficiency virus 1; test: Antiviral activity against HIV1 clade F isolate 2338 infected in human H9 cells assessed as inhibition of viral replication; format: functional, organism-based; details: Human immunodeficiency virus 1, clade F isolate 2338, H9; summary of the method: as §5
[17] = system: Human immunodeficiency virus 1; test: Antiviral activity against HIV1 clade G isolate 3187 infected in human H9 cells assessed as inhibition of viral replication; format: functional, organism-based; details: Human immunodeficiency virus 1, clade G isolate 3187, H9; summary of the method: as §5
[18] = system: Hepatitis B virus; test: Antiviral activity against Hepatitis B virus infected in human HuH7 cells assessed as reduction in viral DNA level treated day 3 to day 8 post transfection by real time quantitative PCR analysis; format: functional, organism-based; details: Huh-7
[19] = system: Human alphaherpesvirus 1; test: Antiviral activity against Herpes simplex virus type 1 KOS infected in HEL cells assessed as inhibition of virus-induced cytopathic effect; format: functional, organism-based; details: Human alphaherpesvirus 1, KOS
Summary of the method: (§6)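 Confluent HEL cell monolayers inoculated with 100 CCID50 of virus. Compounds added after a 1–2 h adsorption period. Virus-induced cytopathic effect scored microscopically at 3 days post infection as % of untreated controls. EC50 derived from graphical plots.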

[20] = system: Human alphaherpesvirus 1; test: Antiviral activity against TK-deficient and ACR-resistant Herpes simplex virus type 1 KOS infected in HEL cells assessed as inhibition of virus-induced cytopathic effect; format: functional, organism-based; details: Human alphaherpesvirus 1, KOS; summary of the method: as §6
[21] = system: Human alphaherpesvirus 2; test: Antiviral activity against Herpes simplex virus type 2 G infected in HEL cells assessed as inhibition of virus-induced cytopathic effect; format: functional, organism-based; details: Human alphaherpesvirus 2, strain G; summary of the method: as §6
[22] = system: Vaccinia virus; test: Antiviral activity against Vaccinia virus infected in HEL cells assessed as inhibition of virus-induced cytopathic effect; format: functional, organism-based; details: Orthopoxvirus vaccinia; summary of the method: as §6
[23] = Cytotoxicity against human HEL cells assessed as alteration in cellular morphology by microscopic analysis; format: cell-based
Summary of the method: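 Uninfected confluent Vero, CrFK, HEL or HeLa cultures incubated with serial compound dilutions (up to 200 μM) for the same period as the antiviral assays. Minimal toxic concentration is the lowest giving microscopically detectable alteration of cell morphology.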

[24] = Cytotoxicity against human HuH7 cells; format: cell-based; details: Huh-7 cells
[25] = Cytotoxicity against human HepAD38 cells; format: cell-based
[26] = molecular target: Human immunodeficiency virus type 1 reverse transcriptase (Human immunodeficiency virus 1, UniProt Q72547); test: Inhibition of wild-type HIV1 subtype B reverse transcriptase assessed as incorporation of [3H]dTTP
Summary of the method: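 Recombinant clade B HIV-1 WT RT p66/p51, co-expressed with protease in E. coli, affinity-purified and active-site titrated. Diphosphate forms assayed on activated calf thymus DNA with [3H]dTTP. Aliquots spotted in duplicate on DE81 discs, washed with ammonium formate pH 8.0 and ethanol, then scintillation counted. IC50 averaged over ≥3 independent experiments.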

[27] = as §1; format: cell-based, CCRF-CEM; details: CCRF-CEM (CEM) cells; summary of the method: as §2
[28] = Cytotoxicity against […]-activated human H9 cells on day 7 by MTT assay; format: cell-based; summary of the method: as §4
[29] = system: Hepatitis B virus; test: Antiviral activity against Hepatitis B virus infected in human HepAD38 cells assessed as reduction in viral DNA level after 6 days by real time quantitative PCR analysis; format: functional, organism-based; details: HePAD38, 144 h
Summary of the method: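 Tetracycline-regulated HepAD38 cells (5 × 10^5) induced after 2–3 days by PBS wash and feeding with medium lacking tetracycline and G418, with or without compound. Medium changed at day 3. Intracellular HBV DNA quantified by TaqMan Q-PCR at day 6 post induction against a full-genome plasmid standard curve, expressed as % of untreated. Actives retested.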

Compound	EC50 [1]	EC50 [2]	EC50 [4]	EC50 [5]	EC50 [6]	CC50 at 7 day [7]	EC50 [8]	EC50 [9]	EC50 [10]	EC50 [11]	EC50 [12]	EC50 [13]	EC50 [14]	EC50 [15]	EC50 [16]	EC50 [17]	EC50 [19]	EC50 [20]	EC50 [21]	IC50 [26]	further results
Nc1ncnc2c1ncn2CCOCP(=O)(O)O [ADEFOVIR]	5.5 µM	7 µM	1.1 µM	7.9 µM	3.2 µM	> 30 µM	17.8 µM	3.51 µM	1.02 µM	1.85 µM	1.45 µM	2.74 µM	0.32 µM	0.32 µM	0.19 µM	0.22 µM	89 µM	20 µM	20 µM	–	CC50 [3]: 85 µM; EC50 [18]: 6 µM; EC50 [22]: > 200 µM; MCC [23]: > 200 µM; CC50 [24]: > 150 µM; CC50 [25]: > 150 µM
C[C@H](Cn1cnc2c(N)ncnc21)OCP(=O)(S)OP(=O)(O)OP(=O)(O)O (stereo not given in full)	–	–	–	–	–	–	–	–	–	–	–	–	–	–	–	–	–	–	–	13.9 µM	–
Nc1ncnc2c1ncn2CCOCP(=O)(O)OP(=O)(O)OP(=O)(O)O	–	–	–	–	–	–	–	–	–	–	–	–	–	–	–	–	–	–	–	7 µM	–
C[C@H](Cn1cnc2c(N)ncnc21)OCP(=O)(O)OP(=O)(O)OP(=O)(O)O	–	–	–	–	–	–	–	–	–	–	–	–	–	–	–	–	–	–	–	11.3 µM	–
C[C@H](Cn1cnc2c(N)ncnc21)OCP(=O)(O)O [TENOFOVIR ANHYDROUS]	4.1 µM	7.1 µM	0.23 µM	8.3 µM	3.4 µM	> 100 µM	5.61 µM	0.24 µM	1.25 µM	0.69 µM	0.34 µM	0.83 µM	0.1 µM	0.51 µM	0.04 µM	0.15 µM	> 200 µM	> 200 µM	> 200 µM	–	CC50 [27]: > 250 µM; CC50 at 7 day [28]: > 100 µM; EC50 [29]: 2.3 µM; EC50 [22]: > 200 µM; MCC [23]: > 200 µM; CC50 [24]: > 150 µM; CC50 [25]: > 150 µM
Nc1ncnc2c1ncn2CCOCP(=O)(S)OP(=O)(O)OP(=O)(O)O (stereo not given)	–	–	–	–	–	–	–	–	–	–	–	–	–	–	–	–	–	–	–	6.8 µM	–
